# Measurements from ChEMBL document CHEMBL5376013, “Design, synthesis and biological evaluation of novel morpholinopyrimidine-5-carbonitrile derivatives as dual PI3K/mTOR inhibitors” (RSC Med Chem, 2024).
# Key:
# Format in all cases: functional
# Conditions in all cases: read-out: GI
# [1] = tested on: MDA-MB-468; assay: Antitumor activity against human MDA-MB-468 cells assessed as growth inhibition at 10 uM relative to control
# Method in brief: (§1)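 After drug addition, plates were incubated 48 h at 37 °C under 5% CO2. Adherent cells were fixed with cold TCA (10% final, 60 min, 4 °C) and suspension cells with 16% final TCA. Staining used 0.4% SRB in 1% acetic acid, solubilized in 10 mM trizma, read at A515. Percent growth was calculated from time-zero, control and treated absorbances.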
# [2] = tested on: IGROV-1; assay: Antitumor activity against human IGROV-1 cells assessed as growth inhibition at 10 uM relative to control; method in brief: as §1
# [3] = tested on: A549; assay: Antitumor activity against human A549 cells assessed as growth inhibition at 10 uM relative to control; method in brief: as §1
# [4] = tested on: NCI-H460; assay: Antitumor activity against human NCI-H460 cells assessed as growth inhibition at 10 uM relative to control; method in brief: as §1
# [5] = tested on: UO-31; assay: Antitumor activity against human UO-31 cells assessed as growth inhibition at 10 uM relative to control
# Method in brief: (§2)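 Drug exposure 48 h at 37 °C, 5% CO2. Adherent cells fixed with cold TCA (10% final), suspension cells with TCA (16% final). Stained with 0.4% SRB in 1% acetic acid, dissolved in 10 mM Tris, A515. Growth relative to time-zero and untreated control.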
# [6] = tested on: HL-60; assay: Antitumor activity against human HL-60 cells assessed as growth inhibition at 10 uM relative to control; method in brief: as §1
# [7] = tested on: OVCAR-4; assay: Antitumor activity against human OVCAR-4 cells assessed as growth inhibition at 10 uM relative to control; method in brief: as §1
# [8] = tested on: SR; assay: Antitumor activity against human SR cells assessed as growth inhibition at 10 uM relative to control; method in brief: as §2
# [9] = tested on: HOP-62; assay: Antitumor activity against human HOP-62 cells assessed as growth inhibition at 10 uM relative to control; method in brief: as §1
# [10] = tested on: Hs-578T; assay: Antitumor activity against human Hs-578T cells assessed as growth inhibition at 10 uM relative to control; method in brief: as §1
# [11] = tested on: MDA-MB-231; assay: Antitumor activity against human MDA-MB-231 cells assessed as growth inhibition at 10 uM relative to control; method in brief: as §1
# [12] = tested on: HCC 2998; assay: Antitumor activity against human HCC 2998 cells assessed as growth inhibition at 10 uM relative to control; method in brief: as §1
# [13] = tested on: SF-295; assay: Antitumor activity against human SF-295 cells assessed as growth inhibition at 10 uM relative to control; method in brief: as §1
# [14] = tested on: HOP-92; assay: Antitumor activity against human HOP-92 cells assessed as growth inhibition at 10 uM relative to control; method in brief: as §1
smiles,measurement,setting,value
N#Cc1c(-c2ccc(Cl)cc2)nc(N/N=C/c2ccco2)nc1N1CCOCC1,inhibition of growth at 10 µM,[1],69.1%
same,inhibition of growth at 10 µM,[2],74.2%
same,inhibition of growth at 10 µM,[3],21.1%
same,inhibition of growth at 10 µM,[4],31.8%
same,inhibition of growth at 10 µM,[5],72.9%
same,inhibition of growth at 10 µM,[6],< 1%
same,inhibition of growth at 10 µM,[7],54.4%
same,inhibition of growth at 10 µM,[8],< 1%
same,inhibition of growth at 10 µM,[9],33.6%
same,inhibition of growth at 10 µM,[10],31.8%
same,inhibition of growth at 10 µM,[11],25.5%
same,inhibition of growth at 10 µM,[12],25.2%
same,inhibition of growth at 10 µM,[13],26.2%
same,inhibition of growth at 10 µM,[14],59.4%
N#Cc1c(-c2ccc(Cl)cc2)nc(N/N=C2/C(=O)Nc3ccc(Br)cc32)nc1N1CCOCC1,inhibition of growth at 10 µM,[1],< 1%
same,inhibition of growth at 10 µM,[2],< 1%
same,inhibition of growth at 10 µM,[3],< 1%
same,inhibition of growth at 10 µM,[4],< 1%
same,inhibition of growth at 10 µM,[5],28.7%
same,inhibition of growth at 10 µM,[6],< 1%
same,inhibition of growth at 10 µM,[7],< 1%
same,inhibition of growth at 10 µM,[8],< 1%
same,inhibition of growth at 10 µM,[9],< 1%
same,inhibition of growth at 10 µM,[10],< 1%
same,inhibition of growth at 10 µM,[11],14.2%
same,inhibition of growth at 10 µM,[12],< 1%
same,inhibition of growth at 10 µM,[13],< 1%
same,inhibition of growth at 10 µM,[14],< 1%
N#Cc1c(-c2ccc(Cl)cc2)nc(N/N=C/c2cccc([N+](=O)[O-])c2)nc1N1CCOCC1,inhibition of growth at 10 µM,[1],26.1%
same,inhibition of growth at 10 µM,[2],28.1%
same,inhibition of growth at 10 µM,[3],27.2%
same,inhibition of growth at 10 µM,[4],14.5%
same,inhibition of growth at 10 µM,[5],65.1%
same,inhibition of growth at 10 µM,[6],13.5%
same,inhibition of growth at 10 µM,[7],22.3%
same,inhibition of growth at 10 µM,[8],42.5%
same,inhibition of growth at 10 µM,[9],< 1%
same,inhibition of growth at 10 µM,[10],< 1%
same,inhibition of growth at 10 µM,[11],17.6%
same,inhibition of growth at 10 µM,[12],< 1%
same,inhibition of growth at 10 µM,[13],< 1%
same,inhibition of growth at 10 µM,[14],28.7%
CSc1nc(Cl)c(C#N)c(-c2ccc(Cl)cc2)n1,inhibition of growth at 10 µM,[1],< 1%
same,inhibition of growth at 10 µM,[2],< 1%
same,inhibition of growth at 10 µM,[3],< 1%
same,inhibition of growth at 10 µM,[4],< 1%
same,inhibition of growth at 10 µM,[5],< 1%
same,inhibition of growth at 10 µM,[6],< 1%
same,inhibition of growth at 10 µM,[7],< 1%
same,inhibition of growth at 10 µM,[8],58.5%
same,inhibition of growth at 10 µM,[9],< 1%
same,inhibition of growth at 10 µM,[10],< 1%
same,inhibition of growth at 10 µM,[11],< 1%
same,inhibition of growth at 10 µM,[12],< 1%
same,inhibition of growth at 10 µM,[13],< 1%
same,inhibition of growth at 10 µM,[14],< 1%
Cc1cc(C)n(-c2nc(-c3ccc(Cl)cc3)c(C#N)c(N3CCOCC3)n2)n1,inhibition of growth at 10 µM,[1],< 1%
same,inhibition of growth at 10 µM,[2],23.4%
same,inhibition of growth at 10 µM,[3],< 1%
same,inhibition of growth at 10 µM,[4],< 1%
same,inhibition of growth at 10 µM,[5],45.2%
same,inhibition of growth at 10 µM,[6],< 1%
same,inhibition of growth at 10 µM,[7],< 1%
same,inhibition of growth at 10 µM,[8],< 1%
same,inhibition of growth at 10 µM,[9],19.9%
same,inhibition of growth at 10 µM,[10],12.3%
same,inhibition of growth at 10 µM,[11],28.8%
same,inhibition of growth at 10 µM,[12],< 1%
same,inhibition of growth at 10 µM,[13],< 1%
same,inhibition of growth at 10 µM,[14],24.7%
N#Cc1c(-c2ccc(Cl)cc2)nc(NN2C(=O)c3ccccc3C2=O)nc1N1CCOCC1,inhibition of growth at 10 µM,[1],< 1%
same,inhibition of growth at 10 µM,[2],< 1%
same,inhibition of growth at 10 µM,[3],< 1%
same,inhibition of growth at 10 µM,[4],< 1%
same,inhibition of growth at 10 µM,[5],15.6%
same,inhibition of growth at 10 µM,[6],< 1%
same,inhibition of growth at 10 µM,[7],< 1%
same,inhibition of growth at 10 µM,[8],16%
same,inhibition of growth at 10 µM,[9],< 1%
same,inhibition of growth at 10 µM,[10],< 1%
same,inhibition of growth at 10 µM,[11],< 1%
same,inhibition of growth at 10 µM,[12],< 1%
same,inhibition of growth at 10 µM,[13],< 1%
same,inhibition of growth at 10 µM,[14],< 1%
N#Cc1c(-c2ccc(Cl)cc2)nc(N/N=C/c2cccc(Br)c2)nc1N1CCOCC1,inhibition of growth at 10 µM,[1],23.3%
same,inhibition of growth at 10 µM,[2],16.4%
same,inhibition of growth at 10 µM,[3],19.6%
same,inhibition of growth at 10 µM,[4],13.1%
same,inhibition of growth at 10 µM,[5],48.8%
same,inhibition of growth at 10 µM,[6],59.4%
same,inhibition of growth at 10 µM,[7],12.6%
same,inhibition of growth at 10 µM,[8],< 1%
same,inhibition of growth at 10 µM,[9],< 1%
same,inhibition of growth at 10 µM,[10],17.9%
same,inhibition of growth at 10 µM,[11],< 1%
same,inhibition of growth at 10 µM,[12],< 1%
same,inhibition of growth at 10 µM,[13],< 1%
same,inhibition of growth at 10 µM,[14],28.8%
